According to ChEMBL document CHEMBL2380290, “Neonicotinic analogues: selective antagonists for α4β2 nicotinic acetylcholine receptors” (Bioorg Med Chem, 2013):
Calls of active or inactive are those of the source. The calls are words filed in the database; no cut-off is given here.

Legend:
[1] = molecular target: Nicotinic acetylcholine receptor alpha4/beta2/alpha5 (Homo sapiens, UniProt P17787+P30532+P43681); experiment: Antagonist activity at (alpha4beta2)2alpha5 nAChR (unknown origin) expressed in Xenopus oocytes assessed as inhibition of acetylcholine-induced current after 2 mins by two-electrode voltage clamp assay; type: cell-based, Oocyte
[2] = molecular target: T1, Neuronal acetylcholine receptor; alpha4/beta2 (Homo sapiens, UniProt P17787+P43681); experiment: Displacement of [3H]cytisine from human alpha4beta2 nAChR overexpressed in human SHEP cells after 75 mins by liquid scintillation spectrometric analysis; type: cell-based
In short: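 SH-EP1-hα4β2 membrane homogenates (30–50 µg protein) were incubated with 1 nM [3H]cytisine for 75 min at 4 °C in Tris binding saline, pH 7.0. Filtration on PEI-soaked GF/C filters, scintillation counting. Four experiments in triplicate.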

[3] = molecular target: T2, Neuronal acetylcholine receptor subunit alpha-7 (Homo sapiens, UniProt P36544); experiment: Displacement of [125I]alpha-bungarotoxin from human alpha7 nAChR overexpressed in human SH-SY5Y cells after 120 mins by liquid scintillation spectrometric analysis; type: cell-based
[4] = molecular target: T1, Neuronal acetylcholine receptor; alpha4/beta2; experiment: Antagonist activity at (alpha4beta2)2alpha4 nAChR (unknown origin) expressed in Xenopus oocytes assessed as inhibition of acetylcholine-induced current after 2 mins by two-electrode voltage clamp assay; type: cell-based, Oocyte
[5] = molecular target: T1, Neuronal acetylcholine receptor; alpha4/beta2; experiment: Antagonist activity at (alpha4beta2)2beta2 nAChR (unknown origin) expressed in Xenopus oocytes assessed as inhibition of acetylcholine-induced current after 2 mins by two-electrode voltage clamp assay; type: cell-based, Oocyte
[6] = molecular target: T2, Neuronal acetylcholine receptor subunit alpha-7; experiment: Displacement of [125I]alpha-bungarotoxin from human alpha7 nAChR overexpressed in human SH-SY5Y cells at 1 mM after 120 mins by liquid scintillation spectrometric analysis; type: cell-based
In short: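 Membranes from SH-SY5Y-hα7 cells (30–50 µg protein) were incubated with 1 nM [125I]α-BgTx in Tris binding saline, pH 7.0, for 120 min at 25 °C. […] GF/C filtration, top test concentration 1 mM. […] Four experiments, triplicate.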

Sequence of Nicotinic acetylcholine receptor alpha4/beta2/alpha5 (P17787 whole entry): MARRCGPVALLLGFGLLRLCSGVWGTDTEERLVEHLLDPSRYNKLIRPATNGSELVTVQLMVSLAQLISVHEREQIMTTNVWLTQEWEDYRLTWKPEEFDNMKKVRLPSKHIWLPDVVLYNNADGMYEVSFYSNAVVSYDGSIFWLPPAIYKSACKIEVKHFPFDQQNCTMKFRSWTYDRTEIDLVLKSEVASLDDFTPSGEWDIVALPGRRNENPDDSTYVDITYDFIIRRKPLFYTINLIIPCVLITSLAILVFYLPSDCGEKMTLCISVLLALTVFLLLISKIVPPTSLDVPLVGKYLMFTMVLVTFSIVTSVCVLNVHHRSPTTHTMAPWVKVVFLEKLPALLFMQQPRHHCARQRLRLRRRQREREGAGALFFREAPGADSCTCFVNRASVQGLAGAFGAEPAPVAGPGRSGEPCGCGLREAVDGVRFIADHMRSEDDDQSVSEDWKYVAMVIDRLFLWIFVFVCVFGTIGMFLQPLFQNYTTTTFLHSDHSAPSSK
Sequence of Nicotinic acetylcholine receptor alpha4/beta2/alpha5 (P43681 whole entry): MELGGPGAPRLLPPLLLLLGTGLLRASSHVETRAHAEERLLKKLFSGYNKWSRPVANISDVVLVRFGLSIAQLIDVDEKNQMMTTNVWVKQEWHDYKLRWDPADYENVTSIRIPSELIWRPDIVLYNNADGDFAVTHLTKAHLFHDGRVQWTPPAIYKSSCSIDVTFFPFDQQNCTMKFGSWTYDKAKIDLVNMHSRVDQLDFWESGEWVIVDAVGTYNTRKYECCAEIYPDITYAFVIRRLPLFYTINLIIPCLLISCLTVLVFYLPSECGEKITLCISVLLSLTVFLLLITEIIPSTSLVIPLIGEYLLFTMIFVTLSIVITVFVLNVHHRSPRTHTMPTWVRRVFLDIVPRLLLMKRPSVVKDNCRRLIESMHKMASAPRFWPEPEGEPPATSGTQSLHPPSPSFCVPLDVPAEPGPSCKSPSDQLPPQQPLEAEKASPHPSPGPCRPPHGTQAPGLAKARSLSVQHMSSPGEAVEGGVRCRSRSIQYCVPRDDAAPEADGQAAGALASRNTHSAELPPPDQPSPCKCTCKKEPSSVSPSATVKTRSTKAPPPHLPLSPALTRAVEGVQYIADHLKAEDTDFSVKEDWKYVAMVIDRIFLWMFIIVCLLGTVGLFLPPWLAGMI
Sequence of Nicotinic acetylcholine receptor alpha4/beta2/alpha5 (P30532 whole entry): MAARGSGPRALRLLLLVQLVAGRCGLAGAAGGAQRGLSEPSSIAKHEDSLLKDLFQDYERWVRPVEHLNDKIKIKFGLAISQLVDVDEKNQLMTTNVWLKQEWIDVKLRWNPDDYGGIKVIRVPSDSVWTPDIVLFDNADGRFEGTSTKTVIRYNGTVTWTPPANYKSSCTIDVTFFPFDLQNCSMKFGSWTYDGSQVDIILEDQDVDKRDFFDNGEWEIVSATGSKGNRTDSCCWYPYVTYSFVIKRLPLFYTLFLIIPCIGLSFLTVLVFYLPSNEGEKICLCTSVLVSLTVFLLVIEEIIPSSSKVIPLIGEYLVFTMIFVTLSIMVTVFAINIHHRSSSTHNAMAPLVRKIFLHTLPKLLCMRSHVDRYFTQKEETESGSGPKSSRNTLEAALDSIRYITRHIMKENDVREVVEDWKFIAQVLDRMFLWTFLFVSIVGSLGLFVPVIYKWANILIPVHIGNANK
T1 sequence (P17787 whole entry): as the sequence (P17787 whole entry) above
T1 sequence (P43681 whole entry): as the sequence (P43681 whole entry) above
T2 sequence (P36544 whole entry): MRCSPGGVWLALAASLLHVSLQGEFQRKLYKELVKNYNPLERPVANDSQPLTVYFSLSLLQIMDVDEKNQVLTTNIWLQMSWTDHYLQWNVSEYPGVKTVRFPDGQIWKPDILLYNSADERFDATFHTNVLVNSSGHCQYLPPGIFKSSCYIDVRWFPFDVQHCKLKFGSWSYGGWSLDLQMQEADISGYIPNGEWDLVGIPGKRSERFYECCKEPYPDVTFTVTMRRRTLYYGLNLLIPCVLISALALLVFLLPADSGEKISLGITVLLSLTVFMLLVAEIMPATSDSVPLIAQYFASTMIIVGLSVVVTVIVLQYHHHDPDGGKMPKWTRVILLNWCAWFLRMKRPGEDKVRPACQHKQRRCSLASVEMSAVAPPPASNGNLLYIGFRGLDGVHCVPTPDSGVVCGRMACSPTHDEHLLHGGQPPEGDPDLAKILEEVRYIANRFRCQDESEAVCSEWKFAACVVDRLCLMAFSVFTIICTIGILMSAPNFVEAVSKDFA

SMILES	IC50 [1] [µM]	IC50 [2] [µM]	Ki [2] [µM]	inhibition [2]	IC50 [3] [µM]	Ki [3] [µM]	inhibition [3]	IC50 [4] [µM]	IC50 [5] [µM]	inhibition [6]
CN1CCC[C@H]1COC(=O)c1ccccc1	52.3	0.0819	0.0234	Dose-dependent effect	13.4	6.7	Dose-dependent effect	313	2.5	
CN1CCC[C@H]1COC(=O)c1cnc2ccccc2c1		0.759	0.217	Dose-dependent effect	97.3	48.7	Dose-dependent effect			
CN1CCC[C@H]1COC(=O)c1ccc(OCc2ccccc2)cc1	17.8	0.0042	0.0012	Dose-dependent effect	2.3	1.1	Dose-dependent effect	3.6	25.8	
CN1CCC[C@H]1COC(=O)c1cccc(N)c1	480	0.0284	0.0081	Dose-dependent effect			Dose-dependent effect	1.02	4.3	inactive
CN1CCC[C@H]1COC(=O)c1ccc(Cl)cc1	6	0.0394	0.0112	Dose-dependent effect	8.9	4.5	Dose-dependent effect	95	3.6	
CN1CCC[C@H]1COC(=O)c1ccc(Br)cc1		0.0784	0.0224	Dose-dependent effect	21.1	10.5	Dose-dependent effect			
CN1CCC[C@H]1COC(=O)c1ccc(OCc2ccccc2)nc1		0.166	0.0455		59.1	29.5				
CN1CCC[C@H]1COC(=O)c1ccc(Cl)nc1		0.528	0.151	Dose-dependent effect	58.5	29.3	Dose-dependent effect			
CN1CCC[C@H]1COC(=O)c1cccc([N+](=O)[O-])c1		1.61	0.46		464	232				
